# From ChEMBL document CHEMBL3797032, “Synthesis and in vitro growth inhibitory activity of novel silyl- and trityl-modified nucleosides” (Bioorg Med Chem, 2016)
# Columns and labels:
# [1] = tested on: K562; experiment: Growth inhibition of human K562 cells assessed as cell viability at 100 uM incubated for 24 hrs by MTT assay; assay type: functional; conditions: K562, 24 h, read-out: Activity
# How it was run: (§1)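 Leukemic lines (HL-60, K562, Jurkat) grown in suspension in RPMI-1640 + 10% heat-inactivated FBS. Colorectal HT-29 and Caco-2 grown adherent in DMEM + 5–10% FBS. Cells kept at 37 °C, 5% CO2, and checked for viability by trypan blue before use. Single final concentration 100 μM for 24 h at 37 °C, camptothecin as positive control. MTT read-out with formazan dissolved in DMSO; viability expressed relative to untreated control set at 100%.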
# [2] = tested on: Jurkat; experiment: Growth inhibition of human Jurkat cells assessed as cell viability at 100 uM incubated for 24 hrs by MTT assay; assay type: functional; conditions: read-out: Activity; how it was run: as §1
# [3] = Growth inhibition of human Hs683 cells assessed as reduction in cell viability incubated for 72 hrs by MTT assay; assay type: functional; conditions: Hs 683, 72 h
# How it was run: (§2)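 Glioma cells grown adherent: Hs683 in DMEM + 5–10% FBS, U373 in Earle's MEM + 10% FBS and 1 mM sodium pyruvate; trypan blue viability check before use. Exposed for 72 h to 0.01–100 μM, narciclasine as positive control. MTT read-out with formazan dissolved in DMSO; GI50 is the concentration giving 50% growth reduction versus untreated controls.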
# [4] = tested on: HT-29; experiment: Growth inhibition of human HT-29 cells assessed as cell viability at 100 uM incubated for 24 hrs by MTT assay; assay type: functional; conditions: HT-29, 24 h, read-out: Activity; how it was run: as §1
# [5] = Growth inhibition of human Caco2 cells assessed as cell viability at 100 uM incubated for 24 hrs by MTT assay; assay type: functional; conditions: Caco-2, 24 h, read-out: Activity; how it was run: as §1
# [6] = Growth inhibition of human WBC cells assessed as cell viability at 100 uM incubated for 24 hrs by MTT assay; assay type: cell-based; conditions: WBC cells (white blood cells), read-out: Activity
# How it was run: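 Freshly isolated human peripheral leucocytes from volunteers, exposed at a single final concentration of 100 μM for 24 h, camptothecin as comparator. Viability read by MTT assay with formazan dissolved in DMSO.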
# [7] = Growth inhibition of human HL60 cells assessed as cell viability at 100 uM incubated for 24 hrs by MTT assay; assay type: functional; conditions: HL-60, 24 h, read-out: Activity; how it was run: as §1
# [8] = Growth inhibition of human U373 cells assessed as reduction in cell viability incubated for 72 hrs by MTT assay; assay type: functional, U-373MG ATCC; conditions: U373 MG; how it was run: as §2
Compound,viability at 100 µM [1],viability at 100 µM [2],GI50 [3],viability at 100 µM [4],viability at 100 µM [5],"viability at 24 h, 100 µM [6]",viability at 100 µM [7],GI50 [8]
CC(=O)O[C@@H]1[C@H](OC(C)=O)[C@@H](CO[Si](c2ccccc2)(c2ccccc2)C(C)(C)C)O[C@H]1n1ccc(=O)[nH]c1=O,35.5%,> 50%,29 µM,> 50%,> 50%,100%,11.2%,32 µM
O=C1N[C@@H]2C(=C[C@H](O)[C@@H](O)[C@H]2O)c2cc3c(c(O)c21)OCO3 [NARCICLASINE],–,–,0.04 µM,–,–,–,–,0.029 µM
CC(C)(C)[Si](OC[C@H]1O[C@@H](n2ccc(N)nc2=O)[C@H](O)[C@@H]1O)(c1ccccc1)c1ccccc1,35.6%,16%,40 µM,25.6%,37.2%,100%,26%,28 µM
Cc1cn([C@@H]2O[C@@H]3CO[Si](C(C)C)(C(C)C)O[Si](C(C)C)(C(C)C)O[C@H]3[C@H]2O)c(=O)[nH]c1=O,–,–,91 µM,–,–,–,–,87 µM
CC[C@@]1(O)C(=O)OCc2c1cc1n(c2=O)Cc2cc3ccccc3nc2-1 [CAMPTOTHECIN],39.6%,8.9%,–,11.4%,12.8%,34.6%,23.4%,–
CC(C)(C)[Si](OC[C@H]1O[C@@H](n2ccc(=O)[nH]c2=O)[C@H](O)[C@@H]1O)(c1ccccc1)c1ccccc1,9.4%,6.3%,35 µM,29.4%,37.4%,61.5%,5.6%,36 µM
COc1ccc(C(OC[C@H]2O[C@@H](n3ccc(=O)n(C(=O)c4ccccc4)c3=O)[C@H](OC(C)=O)[C@@H]2OC(C)=O)(c2ccccc2)c2ccc(OC)cc2)cc1,–,–,44 µM,–,–,–,–,39 µM
CC(C)[Si]1(C(C)C)OC[C@H]2O[C@@H](n3ccc(=O)[nH]c3=O)[C@H](O)[C@@H]2O[Si](C(C)C)(C(C)C)O1,–,–,83 µM,–,–,–,–,81 µM
Cc1cn([C@@H]2O[C@H](CO[Si](C)(C)C(C)(C)C)[C@@H](O)[C@H]2O)c(=O)[nH]c1=O,–,–,77 µM,–,–,–,–,> 100 µM
Cc1cn([C@@H]2O[C@H](CO[Si](C)(C)C(C)(C)C(C)C)[C@@H](O)[C@H]2O)c(=O)[nH]c1=O,–,–,64 µM,–,–,–,–,68 µM
CC(C)[Si]1(C(C)C)OC[C@H]2O[C@@H](n3ccc(=O)[nH]c3=O)C(=O)[C@@H]2O[Si](C(C)C)(C(C)C)O1,–,–,70 µM,–,–,–,–,71 µM
CC(C)(C)[Si](OC[C@H]1O[C@@H](n2cnc3c(N)ncnc32)[C@H](O)[C@@H]1O)(c1ccccc1)c1ccccc1,45.5%,18.3%,46 µM,> 50%,> 50%,59.3%,27.9%,44 µM
CC(C)(C)[Si](C)(C)OC[C@H]1O[C@@H](n2ccc(=O)[nH]c2=O)[C@H](O)[C@@H]1O,–,–,84 µM,–,–,–,–,71 µM
COc1ccc(C(OC[C@H]2O[C@@H](n3ccc(=O)[nH]c3=O)[C@H](OC(C)=O)[C@@H]2OC(C)=O)(c2ccccc2)c2ccc(OC)cc2)cc1,> 50%,> 50%,28 µM,> 50%,> 50%,100%,> 50%,40 µM
COc1ccc(C(OC[C@H]2O[C@@H](n3ccc(=O)[nH]c3=O)[C@H](O)[C@@H]2O)(c2ccccc2)c2ccc(OC)cc2)cc1,8.3%,5.2%,39 µM,27.8%,26.1%,82.7%,6.5%,40 µM
CC(C)C(C)(C)[Si](C)(C)OC[C@H]1O[C@@H](n2ccc(=O)[nH]c2=O)[C@H](O)[C@@H]1O,–,–,> 100 µM,–,–,–,–,> 100 µM
Cc1cn([C@@H]2O[C@H](CO[Si](c3ccccc3)(c3ccccc3)C(C)(C)C)[C@@H](O)[C@H]2O)c(=O)[nH]c1=O,–,–,27 µM,–,–,–,–,25 µM
CC(=O)O[C@@H]1[C@H](OC(C)=O)[C@@H](CO[Si](c2ccccc2)(c2ccccc2)C(C)(C)C)O[C@H]1n1ccc(=O)n(C(=O)c2ccccc2)c1=O,–,–,35 µM,–,–,–,–,26 µM
CC(C)[Si]1(C(C)C)OC[C@H]2O[C@@H](n3ccc(=O)n(C(=O)c4ccccc4)c3=O)[C@H](O)[C@@H]2O[Si](C(C)C)(C(C)C)O1,–,–,29 µM,–,–,–,–,29 µM
